In ChEMBL document CHEMBL1799980, “Protuboxepins A and B and protubonines A and B from the marine-derived fungus Aspergillus sp. SF-5044” (J Nat Prod, 2011):
Active and inactive are the calls of the source. The calls are words filed in the database; no cut-off is given here.

Columns and labels:
HL-60 [1] = experiment: Growth inhibition of human HL60 cells after 48 hrs by cell proliferation assay; assay type: functional, cell-based; conditions: HL-60, 48 h
MDA-MB-231 [2] = experiment: Growth inhibition of human MDA-MB-231 cells after 48 hrs by cell proliferation assay; assay type: functional, cell-based; conditions: MDA-MB-231, 48 h
Summary of the method: (§1)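 MDA-MB-231 breast adenocarcinoma cells at 5 × 10^3 per well in a 96-well microplate. Compounds were dissolved in DMSO and applied for 48 h, including a 250 μM level. Viability was measured with the EZ-CyTox kit as A450.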

[3] = Growth inhibition of human Hep3B cells after 48 hrs by cell proliferation assay; assay type: functional, cell-based, Hep 3B2
Summary of the method: (§2)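 Hep3B hepatocellular carcinoma cells plated at 5 × 10^3 per well in 96-well format. Treatment with DMSO-dissolved compounds, including 250 μM, lasted 48 h. Proliferation was read with the EZ-CyTox kit by A450.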

[4] = Growth inhibition of rat 3Y1 cells after 48 hrs by cell proliferation assay; assay type: cell-based; conditions: 3Y1, 48 h
Summary of the method: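 Rat 3Y1 fibroblasts seeded at 5 × 10^3 per well in 96-well plates and exposed 48 h to DMSO-dissolved test compounds. Proliferation was quantified with the EZ-CyTox viability kit by absorbance at 450 nm.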

K562 [5] = experiment: Growth inhibition of human K562 cells after 48 hrs by cell proliferation assay; assay type: functional, cell-based; conditions: K562, 48 h
Summary of the method: (§3)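 K562 leukemia cells seeded at 3 × 10^4 per well in 96-well plates and exposed for 48 h to compounds in DMSO, including 250 μM. Readout was EZ-CyTox cell viability reagent with absorbance at 450 nm.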

K562 [6] = experiment: Growth inhibition of human K562 cells at 250 uM after 48 hrs by cell proliferation assay; assay type: functional, cell-based; summary of the method: as §3
[7] = Growth inhibition of rat 3Y1 cells at 250 uM after 48 hrs by cell proliferation assay; assay type: cell-based; conditions: 3y1, 48 h
Summary of the method: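 Cells seeded in 96-well plates at 5 × 10^3 per well. Compounds dissolved in DMSO and applied for 48 h. Viability read with an EZ-CyTox cell viability kit by absorbance at 450 nm.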

HL-60 [8] = experiment: Growth inhibition of human HL60 cells at 250 uM after 48 hrs by cell proliferation assay; assay type: functional, cell-based
MDA-MB-231 [9] = experiment: Growth inhibition of human MDA-MB-231 cells at 250 uM after 48 hrs by cell proliferation assay; assay type: functional, cell-based; summary of the method: as §1
Hep 3B2 = experiment: Growth inhibition of human Hep3B cells at 250 uM after 48 hrs by cell proliferation assay; assay type: functional, cell-based; summary of the method: as §2

CCC(C)[C@@H]1NC(=O)[C@@H](Cc2ccccc2)n2c1nc1c(c2=O)C=CC=CO1 (stereo not given in full) [PROTUBOXEPIN A]
IC50 (HL-60 [1]): 75 µM
IC50 (MDA-MB-231 [2]): 130 µM
IC50 [3]: 150 µM
IC50 [4]: 180 µM
IC50 (K562 [5]): 250 µM

CC(=O)N1c2ccccc2[C@]2(O)C[C@@H]3C(=O)N[C@@H](CC(C)C)C(=O)N3[C@H]12 [PROTUBONINE A]
growth inhibition (GI) (K562 [6]): inactive
growth inhibition (GI) [7]: Not Active
growth inhibition (GI) (HL-60 [8]): inactive
growth inhibition (GI) (MDA-MB-231 [9]): inactive
growth inhibition (GI) (Hep 3B2): inactive

CC(=O)O[C@@]12C[C@@H]3C(=O)N[C@@H](CC(C)C)C(=O)N3[C@@H]1N(C(C)=O)c1ccccc12 [PROTUBONINE B]
growth inhibition (GI) (K562 [6]): inactive
growth inhibition (GI) [7]: Not Active
growth inhibition (GI) (HL-60 [8]): inactive
growth inhibition (GI) (MDA-MB-231 [9]): inactive
growth inhibition (GI) (Hep 3B2): inactive
